The structures appear in SMILES notation. Calls of active or inactive are those of the source. No cut-off for these calls is given here. Peptide text beside a SMILES is read from it. * marks the point of attachment. Cbz = O=C(OCc1ccccc1)*

Series [1] deals with T1, Proteasome component C5 (Homo sapiens) (UniProt P20618).
T1 sequence (whole entry): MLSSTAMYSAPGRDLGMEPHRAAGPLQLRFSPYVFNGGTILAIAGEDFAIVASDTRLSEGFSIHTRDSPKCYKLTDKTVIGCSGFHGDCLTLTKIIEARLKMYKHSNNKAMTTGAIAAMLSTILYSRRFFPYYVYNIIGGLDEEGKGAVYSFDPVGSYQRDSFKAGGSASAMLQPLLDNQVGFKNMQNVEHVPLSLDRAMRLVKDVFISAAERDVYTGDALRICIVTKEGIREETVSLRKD
As to the kind of experiment: Inhibition of PGPH-like activity of human 20S proteasome beta 1 subunit assessed as hydrolysis of Z-LLE-AMC fluorogenic substrate at 10 uM measured for 1 hr by fluorometric analysis relative to control. Further details: scale not given: the % may be the effect or the level left.

In series [2] the target is Proteasome Macropain subunit (Homo sapiens) (UniProt P49721). The experiment in a line: Inhibition of trypsin-like activity of human 20S proteasome beta 2 subunit assessed as hydrolysis of Boc-LRR-AMC fluorogenic substrate at 10 uM measured for 1 hr by fluorometric analysis relative to control. Also noted: scale not given: the % may be the effect or the level left.
The target of series [3] is T2, Proteasome Macropain subunit MB1 (Homo sapiens) (UniProt P28074).
T2 sequence (whole entry): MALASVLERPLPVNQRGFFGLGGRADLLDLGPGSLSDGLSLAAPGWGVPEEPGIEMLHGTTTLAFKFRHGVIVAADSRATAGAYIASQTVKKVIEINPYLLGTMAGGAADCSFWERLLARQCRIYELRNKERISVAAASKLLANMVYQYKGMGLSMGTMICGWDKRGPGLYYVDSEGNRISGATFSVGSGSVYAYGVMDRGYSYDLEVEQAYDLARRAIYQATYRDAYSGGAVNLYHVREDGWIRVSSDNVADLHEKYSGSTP
As to the kind of experiment: Inhibition of chymotrypsin-like activity of human 20S proteasome beta 5 subunit assessed as hydrolysis of succinyl-LLVY-AMC fluorogenic substrate at 10 uM measured for 1 hr by fluorometric analysis relative to control. Further details: scale not given: the % may be the effect or the level left.

Series [4] can be described thus: Inhibition of chymotrypsin-like activity of Saccharomyces cerevisiae 20S proteasome beta 5 subunit.
Series [5] deals with HeLa. As to the kind of experiment: Cell cycle arrest in human HeLa cells assessed as accumulation at sub G1 phase at 60 uM after 24 hrs by propidium iodide staining-based flow cytometric analysis (reference value: 2.2%). It is filed as functional. Background: In flow cytometry, cells or beads pass a laser one at a time.
Series [6] has as its system HeLa. As to the kind of experiment: Cell cycle arrest in human HeLa cells assessed as accumulation at sub G1 phase at 10 uM after 24 hrs by propidium iodide staining-based flow cytometric analysis (reference value: 2.2%). Format: functional.
The subject of series [7] is HeLa. As to the kind of experiment: Induction of apoptosis in human HeLa cells assessed as caspase 3 cleavage at 1 to 30 uM after 24 hrs by Western blotting analysis. It is filed as functional, cell-based.
Series [8] has as its system HeLa. As to the kind of experiment: Induction of apoptosis in human HeLa cells assessed as PARP cleavage after 24 hrs by Western blotting analysis. Format: functional, cell-based. In a few lines:
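HeLa cells seeded 4×10^5 cells/well, incubated 24 h with varying compound concentrations; PARP cleavage detected in lysates by Western blotting.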
For orientation: Immunoblotting shows a protein as a band on a membrane.

For series [9], the target named is T2, Proteasome Macropain subunit MB1 (Homo sapiens). As to the kind of experiment: Inhibition of biotin-labeled belactosin A binding to human 20S proteasome beta 5 subunit at 100 uM preincubated for 1 hr followed by biotin-labeled belactosin A treatment measured after 1 hr by Western blotting analysis. The essentials: (§1)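 Purified human 20S proteasome preincubated 1 h at 37 °C with varying compound levels, then biotin-belactosin A added to 1 µM for a further 1 h. Proteins separated by SDS-PAGE, blotted to PVDF, milk-blocked; biotin-labelled subunits detected with streptavidin-HRP and ECL.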

Series [10] has the same target. The experiment in a line: Inhibition of biotin-labeled belactosin A binding to human 20S proteasome beta 5 subunit at 1 to 100 uM preincubated for 1 hr followed by biotin-labeled belactosin A treatment measured after 1 hr by Western blotting analysis. The essentials:
as §1

For series [11], the target named is T1, Proteasome component C5 (Homo sapiens). As to the kind of experiment: Inhibition of biotin-labeled belactosin A binding to human 20S proteasome beta 1 subunit preincubated for 1 hr followed by biotin-labeled belactosin A treatment measured after 1 hr by Western blotting analysis. In a few lines: as §1
Series [12] has as its target T3, Proteasome Macropain subunit MB1 (Homo sapiens, UniProt P28074).
T3 sequence (P28074 whole entry): T2 sequence (whole entry)
As to the kind of experiment: Noncompetitive inhibition of chymotrypsin-like activity of human 20S proteasome beta 5 subunit assessed as hydrolysis of succinyl-LLVY-AMC fluorogenic substrate Lineweaver-Burk plot analysis.

The target in series [13] is T1, Proteasome component C5 (Homo sapiens). The experiment in a line: Inhibition of biotin-labeled belactosin A binding to human 20S proteasome beta 1 subunit at 10 uM preincubated for 1 hr followed by biotin-labeled belactosin A treatment measured after 1 hr by Western blotting analysis. The essentials:
as §1

Series [14] deals with T3, Proteasome Macropain subunit MB1. As to the kind of experiment: Inhibition of chymotrypsin-like activity of human 20S proteasome beta 5 subunit assessed as hydrolysis of succinyl-LLVY-AMC fluorogenic substrate measured for 1 hr by fluorometric analysis. The essentials:
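Purified human 20S proteasome (0.1 µg) incubated at 37 °C with 50 µM succinyl-LLVY-AMC (CT-L) or 20 µM Z-LLE-AMC (PGPH) and compound at 0.01–10 µM in 25 mM HEPES, 0.5 mM EDTA, 0.03% SDS. IC50 taken from inhibition curve; means of three experiments.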

The nature of series [15]: Cytotoxicity against ER-negative HEK293 cells after 48 hrs by MTT assay. It is filed as cell-based. The following applies: human. In a few lines: (§2)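 HEK293 (DMEM) or HL-60 (IMDM) cells, each with 10% FBS plus penicillin/streptomycin, seeded 5×10^3 cells/well in duplicate. Exposed 48 h to compound at […]. MTT reduction read as 560/750 nm absorbance ratio after HCl/2-propanol extraction. CyT50 from inhibition curve; means of triplicate.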
Background: Formazan colour is commonly taken as a measure of viable cells.

Series [16] relates to HL-60. As to the kind of experiment: Cytotoxicity against […] human HL60 cells after 48 hrs by MTT assay. The following applies: HL-60, 48 h. Format: functional. In a few lines:
as §2

For series [17], the system named is HeLa. As to the kind of experiment: Inhibition of proteasome in human HeLa cells assessed as accumulation of ubiquitinated proteins at 30 uM after 24 hrs by Western blotting analysis. It is filed as cell-based. The essentials: (§3)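 HeLa cells, 4×10^5 cells/well, treated 24 h with compound; vehicle control 0.25% DMSO. Lysed in Tris–HCl/2% SDS/glycerol buffer with protease and phosphatase inhibitors; 30 µg protein run on SDS-PAGE, PVDF blot probed with anti-ubiquitin (1:200), actin as loading reference, HRP secondary, ECL detection.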

For series [18], the species on record is Homo sapiens. The experiment in a line: Inhibition of calpain (unknown origin) at >10 uM.
Series [19] is filed under the species Homo sapiens. As to the kind of experiment: Inhibition of cathepsin (unknown origin) at >10 uM.
Series [20] relates to HeLa. As to the kind of experiment: Inhibition of proteasome in human HeLa cells assessed as accumulation of ubiquitinated proteins at 10 uM after 24 hrs by Western blotting analysis. It is filed as cell-based. The essentials: as §3
For series [21], the target named is T2, Proteasome Macropain subunit MB1 (Homo sapiens). The conditions noted are these: 10 to 20 uM.
The target in series [22] is Proteasome Macropain subunit (Homo sapiens) (UniProt P49721). The conditions noted are these: 10 to 20 uM.
Series [23] deals with T1, Proteasome component C5 (Homo sapiens). The following applies: 10 to 20 uM.

Proteasome Macropain subunit (Homo sapiens), sequence (P49721 whole entry): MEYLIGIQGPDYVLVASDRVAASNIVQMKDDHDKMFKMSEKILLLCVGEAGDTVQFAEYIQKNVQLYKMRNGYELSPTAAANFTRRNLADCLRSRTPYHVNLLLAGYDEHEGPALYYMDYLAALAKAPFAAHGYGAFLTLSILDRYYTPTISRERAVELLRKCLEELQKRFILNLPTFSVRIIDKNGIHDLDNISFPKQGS

As for `CC/C(=C(\c1ccccc1)c1ccc(OCCN(C)C)cc1)c1ccccc1`, the Activity in series [1] was 85%; in series [2] it was 112%; in [3] it was 145%.

Take `CCC(=C(c1ccc(OCCN2CCCCCC2)cc1)c1ccc(OCCN2CCCCCC2)cc1)c1ccccc1`: the IC50 in series [4] is 1800 nM; in [14], 640 nM. The Activity in series [5] was 4.7%; in series [6], 3.4%; in series [8] it was “Dose-dependent effect”. Also, the result in series [7] was Active. The inhibition entry in series [9], in series [10], in series [13] and in series [17] was “Active” throughout. In [11], the inhibition entry is “Dose-dependent effect”. Moreover, the inhibition constant Ki in series [12] stood at 580 nM. This compound also returned a CC50 at 48 h in [15] of 4380 nM. For the same compound, it took 3420 nM to reach half-maximal cytotoxicity in [16] (CC50). The inhibition entry in series [18] and in series [19] was “inactive” each time.

Consider `CC(C)C[C@@H](C=O)NC(=O)[C@H](CC(C)C)NC(=O)[C@H](CC(C)C)NC(=O)OCc1ccccc1` [MG-132] (Cbz-Leu-Leu-Leu-aldehyde), for which the Activity in series [6] turned out to be 5.6%. For the same compound, the inhibition entry in [20], in series [21], in series [22] and in [23] was “Active” in each case.

The term IC50 denotes the concentration needed to halve the response being measured. For orientation: Ki means the equilibrium dissociation constant of an inhibitor or competing ligand from its target. As a reminder, the CC50 is the concentration that lowers cell viability or growth by half.

(Values after ChEMBL document CHEMBL3098012, “A novel tamoxifen derivative, ridaifen-F, is a nonpeptidic small-molecule proteasome inhibitor” (Eur J Med Chem, 2014).)
